Measured values published in ChEMBL document CHEMBL4602702, “Red-Emitting Dibenzodiazepinone Derivatives as Fluorescent Dualsteric Probes for the Muscarinic Acetylcholine M2 Receptor” (J Med Chem, 2020).
Calls of active or inactive are those of the source. No cut-off for these calls is given here.

Legend:
[1] = target: T1, Muscarinic acetylcholine receptor M2 (Homo sapiens, UniProt P08172); test: Displacement of [3H]-NMS from human muscarinic M2 receptor stably expressed in CHO-K9 cells by radioligand competitive binding assay; type: cell-based
T1 sequence (P08172 whole entry): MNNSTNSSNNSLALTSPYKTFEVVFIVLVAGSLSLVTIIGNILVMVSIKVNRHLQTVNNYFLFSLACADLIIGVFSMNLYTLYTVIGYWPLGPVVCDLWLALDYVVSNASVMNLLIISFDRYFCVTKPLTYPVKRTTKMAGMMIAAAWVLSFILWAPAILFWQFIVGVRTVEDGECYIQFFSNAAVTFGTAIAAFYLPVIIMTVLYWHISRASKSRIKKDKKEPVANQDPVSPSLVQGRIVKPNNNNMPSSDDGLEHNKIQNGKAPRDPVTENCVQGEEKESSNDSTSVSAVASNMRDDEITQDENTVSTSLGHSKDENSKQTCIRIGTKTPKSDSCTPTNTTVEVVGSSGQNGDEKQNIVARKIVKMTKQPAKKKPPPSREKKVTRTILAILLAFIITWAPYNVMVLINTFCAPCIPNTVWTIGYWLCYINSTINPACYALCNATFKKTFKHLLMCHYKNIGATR
How it was run: (§1)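 Equilibrium competition binding at live CHO-hMxR cells with [3H]NMS at M1 0.2, M2 0.2, M3 0.2, M4 0.1, M5 0.3 nM. […] Four-parameter logistic fit converted to pKi; at least three experiments in triplicate (some two).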

[2] = target: T2, Muscarinic acetylcholine receptor M1 (Homo sapiens, UniProt P11229); test: Displacement of [3H]-NMS from human muscarinic M1 receptor stably expressed in CHO-K9 cells by radioligand competitive binding assay; type: cell-based; how it was run: as §1
T2 sequence (P11229 whole entry): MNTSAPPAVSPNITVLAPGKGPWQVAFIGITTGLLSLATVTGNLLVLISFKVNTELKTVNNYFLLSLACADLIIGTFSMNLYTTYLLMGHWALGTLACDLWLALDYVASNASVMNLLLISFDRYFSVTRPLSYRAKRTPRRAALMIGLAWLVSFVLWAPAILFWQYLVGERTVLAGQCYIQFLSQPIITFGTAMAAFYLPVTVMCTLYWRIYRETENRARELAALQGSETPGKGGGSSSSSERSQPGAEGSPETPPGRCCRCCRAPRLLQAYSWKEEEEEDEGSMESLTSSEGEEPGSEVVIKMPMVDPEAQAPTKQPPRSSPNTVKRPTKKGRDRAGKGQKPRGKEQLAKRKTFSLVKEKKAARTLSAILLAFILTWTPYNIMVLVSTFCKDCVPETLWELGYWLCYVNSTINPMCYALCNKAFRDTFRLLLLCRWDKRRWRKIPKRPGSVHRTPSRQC

[3] = target: Muscarinic acetylcholine receptor M3 (Homo sapiens, UniProt P20309); test: Displacement of [3H]-NMS from human muscarinic M3 receptor stably expressed in CHO-K9 cells by radioligand competitive binding assay; type: cell-based; how it was run: as §1
Sequence of Muscarinic acetylcholine receptor M3 (P20309 whole entry): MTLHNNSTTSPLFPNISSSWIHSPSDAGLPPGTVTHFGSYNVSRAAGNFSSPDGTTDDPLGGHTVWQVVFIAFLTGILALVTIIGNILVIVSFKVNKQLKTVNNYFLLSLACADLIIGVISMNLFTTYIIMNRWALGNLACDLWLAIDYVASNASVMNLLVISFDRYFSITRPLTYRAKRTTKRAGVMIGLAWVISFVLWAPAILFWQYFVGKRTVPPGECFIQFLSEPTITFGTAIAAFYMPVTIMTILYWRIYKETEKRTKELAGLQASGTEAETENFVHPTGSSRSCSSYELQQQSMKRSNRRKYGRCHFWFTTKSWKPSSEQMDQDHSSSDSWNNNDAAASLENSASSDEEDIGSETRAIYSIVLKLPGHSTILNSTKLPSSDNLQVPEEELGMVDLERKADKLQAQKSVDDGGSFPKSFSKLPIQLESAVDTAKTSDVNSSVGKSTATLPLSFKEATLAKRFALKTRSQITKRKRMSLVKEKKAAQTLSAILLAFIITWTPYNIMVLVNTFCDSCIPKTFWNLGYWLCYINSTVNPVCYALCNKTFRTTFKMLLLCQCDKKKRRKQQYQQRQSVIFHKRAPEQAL

[4] = target: T3, Muscarinic acetylcholine receptor M4 (Homo sapiens, UniProt P08173); test: Displacement of [3H]-NMS from human muscarinic M4 receptor stably expressed in CHO-K9 cells by radioligand competitive binding assay; type: cell-based; how it was run: as §1
T3 sequence (P08173 whole entry): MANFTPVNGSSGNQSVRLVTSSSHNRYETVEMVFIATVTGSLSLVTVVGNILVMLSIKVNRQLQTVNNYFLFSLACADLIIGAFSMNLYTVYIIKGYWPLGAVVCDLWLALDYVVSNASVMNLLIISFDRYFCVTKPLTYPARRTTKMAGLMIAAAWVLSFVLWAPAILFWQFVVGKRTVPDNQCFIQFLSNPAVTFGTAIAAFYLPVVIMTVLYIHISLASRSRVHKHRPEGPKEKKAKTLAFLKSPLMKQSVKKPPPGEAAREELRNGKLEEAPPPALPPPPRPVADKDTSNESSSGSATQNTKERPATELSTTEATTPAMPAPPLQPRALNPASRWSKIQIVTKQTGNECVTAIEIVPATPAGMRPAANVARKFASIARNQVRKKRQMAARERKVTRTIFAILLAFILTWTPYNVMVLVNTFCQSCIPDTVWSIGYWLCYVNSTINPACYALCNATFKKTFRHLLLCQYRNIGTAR

[5] = target: T4, Muscarinic acetylcholine receptor M5 (Homo sapiens, UniProt P08912); test: Displacement of [3H]-NMS from human muscarinic M5 receptor stably expressed in CHO-K9 cells by radioligand competitive binding assay; type: cell-based; how it was run: as §1
T4 sequence (P08912 whole entry): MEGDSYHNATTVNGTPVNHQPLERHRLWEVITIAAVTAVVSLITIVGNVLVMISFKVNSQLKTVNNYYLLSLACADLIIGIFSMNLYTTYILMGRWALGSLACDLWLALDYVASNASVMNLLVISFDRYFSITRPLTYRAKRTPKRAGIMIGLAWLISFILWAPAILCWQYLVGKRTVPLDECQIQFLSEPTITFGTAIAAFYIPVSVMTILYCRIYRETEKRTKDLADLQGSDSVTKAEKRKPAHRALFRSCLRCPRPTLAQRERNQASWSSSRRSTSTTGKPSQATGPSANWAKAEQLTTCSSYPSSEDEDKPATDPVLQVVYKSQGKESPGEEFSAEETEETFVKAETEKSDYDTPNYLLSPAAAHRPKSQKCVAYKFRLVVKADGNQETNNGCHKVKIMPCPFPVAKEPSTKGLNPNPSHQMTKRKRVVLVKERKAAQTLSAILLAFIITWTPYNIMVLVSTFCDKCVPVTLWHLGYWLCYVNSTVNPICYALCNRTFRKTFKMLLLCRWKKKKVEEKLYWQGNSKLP

[6] = target: T5, Muscarinic acetylcholine receptor M2 (Homo sapiens) (UniProt P08172); test: Binding affinity to human muscarinic M2 receptor expressed in […] cells assessed as unspecific binding at Kd incubated in dark at 22 degree C for 2 hrs in presence of atropine by FACSCalibur flow cytometric saturation binding study relative to control; type: cell-based
T5 sequence (whole entry): T1 sequence (P08172 whole entry)

[7] = Chemical stability of compound in PBS buffer assessed as retention time at pH 7.4 and 22 degree C measured up to 48 hrs by RP-HPLC analysis; type: physicochemical; details: pH 7.4, 48 h
How it was run: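 Fluorescent ligand stability checked in PBS pH 7.4 over 48 h by RP-HPLC on a C18 column with an aqueous TFA/acetonitrile gradient, oven at 25 °C, detection at 220 nm.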

[8] = target: T1, Muscarinic acetylcholine receptor M2; test: Binding affinity to human muscarinic M2 receptor expressed in […] cells incubated in dark at 22 degree C for 2 hrs by FACSCalibur flow cytometric saturation binding study; type: cell-based
[9] = target: T3, Muscarinic acetylcholine receptor M4; test: (§2) Antagonist activity at human muscarinic M4 receptor expressed in HEK293 cells co-expressing HA-Galphaq/i5 assessed as inhibition of carbachol-induced IP1 accumulation at 22 degree C pre-incubated for 180 mins followed by carbachol addition and further incubated at 37 degree C for 90 mins by HTRF assay; type: functional, cell-based
[10] = target: T1, Muscarinic acetylcholine receptor M2; test: Binding affinity to human muscarinic M2 receptor expressed in CHO-K9 cells incubated in dark measured after 60 mins by Hoechst H33342 dye based confocal plate reader assay; type: cell-based
How it was run: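 Live CHO-hMxR cells (M1 or M2) incubated with fluorescent ligand at 22 °C in the dark for 1 h, washed, then imaged at once by high-content confocal plate reader.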

[11] = target: T1, Muscarinic acetylcholine receptor M2; test: as §2, with “M2” for “M4”; type: functional, cell-based
How it was run: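 HEK-hM2-Gαqi5-HA cells (transient transfection) preincubated with antagonist at 22 °C for 180 min, then carbachol 0.3 μM (≈EC80) added and incubation continued at 37 °C for 90 min. Readout is inhibition of IP1 accumulation as pIC50, mean ± SEM of n independent experiments, each in duplicate.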

[12] = target: T5, Muscarinic acetylcholine receptor M2 (Homo sapiens); test: Agonist activity at human muscarinic M2 receptor expressed in HEK293 cells co-expressing HA-Galphaq/i5 assessed as induction of Galphaq/i5-mediated IP1 accumulation by HTRF assay; type: functional, cell-based
How it was run: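 HEK-293 cells transiently co-transfected with hM2R and hybrid Gαqi5-HA, run in agonist mode at 37 °C; IP1 accumulation measured. Carbachol control from 14 independent experiments in duplicate; test ligands from three or four independent experiments in duplicate.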

[13] = target: T1, Muscarinic acetylcholine receptor M2; test: Antagonist activity at human muscarinic M2 receptor expressed in HEK293 cells co-expressing HA-Galphaq/i5 assessed as inhibition of carbachol-induced IP1 accumulation at 37 degree C pre-incubated for 30 mins followed by carbachol addition and measured after 60 mins by HTRF assay; type: functional, cell-based

Ki [1] [nM]	Ki [2] [nM]	Ki [3] [nM]	Ki [4] [nM]	Ki [5] [nM]	Activity [6] [%]	Retention_time [7] [min]	Kd ([8]; read-out: Kd) [nM]	IC50 [9] [nM]	Kd ([10]; read-out: Kd) [nM]	Kd ([10]; read-out: pKd (converted)) [nM]	IC50 [11] [nM]	Activity [12]	Kd ([8]; read-out: pKd (converted)) [nM]	IC50 [13] [nM]	SMILES
0.589															NCCNC(=O)CCc1cn(CCCCC2CCN(CC(=O)N3c4ccccc4NC(=O)c4ccccc43)CC2)cn1
0.182	5.89	145	0.447	234											NCCN1CCN(CCCCC2CCN(CC(=O)N3c4ccccc4NC(=O)c4ccccc43)CC2)CC1
4.47	15.1	85.1	18.6	69.2											C[N+]1=C(/C=C/C=C/C=C2/N(CCCCCC(=O)NCCN3CCN(CCCCC4CCN(CC(=O)N5c6ccccc6NC(=O)c6ccccc65)CC4)CC3)c3ccccc3C2(C)C)C(C)(C)c2ccccc21
0.257	2.29	21.9	2.57	30.9	10	18	0.65								CC1(C)C(/C=C/C=C/C=C2/N(CCCCCC(=O)NCc3cc(C(=O)NCCN4CCC(N5CCC(n6c(=O)[nH]c7ccccc76)CC5)CC4)cc(C(=O)NCCN4CCN(CCCCC5CCN(CC(=O)N6c7ccccc7NC(=O)c7ccccc76)CC5)CC4)c3)c3ccc(S(=O)(=O)[O-])cc3C2(C)C)=[N+](CCCCS(=O)(=O)O)c2ccccc21.O=C(O)C(F)(F)F.O=C(O)C(F)(F)F.O=C(O)C(F)(F)F.O=C(O)C(F)(F)F
17	30.9	85.1	16.2	200											Cc1cc(/C=C/C=C/c2ccc(N(C)C)cc2)cc(C)[n+]1CCCCC1CCN(CC(=O)N2c3ccccc3NC(=O)c3ccccc32)CC1
1.35	10	67.6	3.98	141	10		2	91.2	10.8	8.71	60.3	inactive	2.57	49	CC1(C)C(/C=C/C=C/C=C2/N(CCCCCC(=O)NCCN3CCN(CCCCC4CCN(CC(=O)N5c6ccccc6NC(=O)c6ccccc65)CC4)CC3)c3ccccc3C2(C)C)=[N+](CCCCS(=O)(=O)[O-])c2ccccc21
10.7															NCCCCC1CCN(CC(=O)N2c3ccccc3NC(=O)c3ccccc32)CC1
